ChEMBL document CHEMBL4513216, “Probing the Open Global Health Chemical Diversity Library for Multistage-Active Starting Points for Next-Generation Antimalarials” (ACS Infect Dis, 2020)

Assay: Toxicity liver stage against HepG2, at 10uM
Format: cell-based
Parameters: test concentration 10 uM, cell line HepG2-A16-CD81EGFP
Conditions: human, HepG2-A16-CD81EGFP cells; read-out: INHIBITION
In short: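 Uninfected HepG2-A16-CD81EGFP cells, 3 × 10^3 per well, 1536-well, plated on prespotted compound at 10 μM final, parasite-free screening media added to match infected plates; puromycin 10 μM positive, DMSO 0.5% negative; run in parallel with 48 h PbLuc assay at 37 °C, 5% CO2; viability by CellTiter-Glo luminescence, normalized to controls.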

| SMILES | cytotoxicity at 10 µM [%] |
| --- | --- |
| O=C(NCCSC1CCCC1)c1cc(C2CC2)on1 | 0.459 |
| CN1CCC(CNC(=O)c2cccc(C(F)(F)F)c2)c2ccccc21 (configuration not stated) | 17.4 |
| COC(=O)[C@H]1CN(C(=O)NC(C)C)CCN1C(=O)C1CCCCC1 | 1.35 |
| CCc1ccc(NC(=O)c2cnc(N3CCCC3)nc2C)cc1 | 0.709 |
| CCOC(=O)[C@@H]1[C@@H](c2ccccc2)CN2CCN(S(C)(=O)=O)C[C@H]12 | 0.227 |
| Cn1nc2c(c1NC(=O)c1ccc(Cl)s1)CCC2 | -1.51 |
| CCN1C[C@H]2CCN(Cc3ccncc3)C(=O)[C@@H]2C1 | 5.53 |
| CCN1C(=O)CCCC12CCCN(C(=O)c1ccsc1)C2 (configuration not stated) | -153 |
| O=S(=O)(C1CC1)N1CCOC2(CCCN(c3cccc(F)c3)C2)C1 (configuration not stated) | 8.46 |
| COCCO[C@H]1CCN(Cc2ccoc2)[C@H]1Cc1cccnc1 | -3.85 |
| O=C(NCC1CCCO1)c1nc2c(s1)CCCN2Cc1ccccc1 (configuration not stated) | 1.84 |
| CCCS(=O)(=O)N1CC[C@@H]2[C@@H]1CC(=O)N2Cc1csc(C)n1 | -134 |
| O=C1CCCN1Cc1ncn2c1CN(C(=O)NC1CCCC1)CCC2 | -147 |
| COCc1cnc2n1CCN(C(=O)C1=CCCC1)C2C (configuration not stated) | 2.75 |
| CNC(=O)C1Cn2ccnc2C2(CCN(c3ccc(C)nn3)CC2)O1 (configuration not stated) | -137 |
| Cc1nc(CN2CC[C@H]3C[C@H](c4ccncn4)O[C@@H]3C2)cs1 | -144 |
| CCOc1ccc(Oc2cc(N)ccn2)cc1 | 2.9 |
| NC(=O)c1nnn(-c2ccc(Br)cc2)n1 | 6.56 |
| O=C(Nc1cc(-c2ccncc2)no1)C1CC1 | -4.18 |
| COCCc1ncc(CNC2(c3ccc(Cl)cc3)CC2)cn1 | -17.3 |
| CC(C)NC(=O)C1CCc2nnc(CNC(=O)c3cccnc3)n21 (configuration not stated) | 6.94 |
| O=C(COc1ccc2c(c1)CCCC2=O)NCc1ccco1 | 3.39 |
| Cc1nc(C2CCN(S(=O)(=O)c3ccc4c(c3)CCC4)CC2)n[nH]1 | -1.24 |

| SMILES | cytotoxicity at 10 µM [%] |
| --- | --- |
| CN(CC(O)C1CC1)C(=O)Nc1cc(F)cc(Br)c1 (configuration not stated) | -3.85 |
| CC(SCCC(=O)NC(N)=O)c1ccc(F)cc1F (configuration not stated) | 0.936 |
| Cc1sc2ncnc(N3CCCC3Cn3cccn3)c2c1C (configuration not stated) | 2.62 |
| Cc1cc(CC(C)NC(=O)c2n[nH]c3c2CCC3)n[nH]1 (configuration not stated) | -144 |
| NC(=O)C(NC1CCN(CC2CCCCC2)CC1)c1ccc(F)cc1 (configuration not stated) | -5.14 |
| CCOc1ccc(NC2CCN(CC(F)(F)F)C2=O)cc1C (configuration not stated) | 1.41 |
| CC(C)N1CCC(CNC(=O)COc2ccc(F)cc2F)C1 (configuration not stated) | -2.17 |
| N#CC1(NC(=O)c2nccc3ccccc23)CCC1 | 6.13 |
| CCN1CC(COC(=O)c2ccc(N(C)C)cc2F)CC1=O (configuration not stated) | 2.38 |
| CCN(CC)C(=O)CNC(=O)c1c[nH]c2ccc(OC)cc12 | -0.527 |
| O=C(Cc1csc(-c2ccoc2)n1)NCCCN1CCCCC1 | 12.6 |
| CCN(CC)c1nc2sc(C(=O)NCC(=O)OC)cc2s1 | 1.05 |
| Cc1nn(C(C)(C)C)c(=O)n1CC(=O)NC(C)(C)C | 1.45 |
| NC(=O)CC1CCN(C(=O)c2cnc(-c3ccccc3F)s2)CC1 | -0.608 |
| Cc1cc(N2CCc3c(nc(C(C)C)n3C)C2)nc(N)n1 | -6.79 |
| CC(C)(C)S(=O)(=O)CCNC1CSCCc2ccccc21 (configuration not stated) | -2.35 |
| OCCNC1CSCCc2ccccc21 (configuration not stated) | -1.44 |
| CCC(C)(NCc1cccc(NC(C)=O)c1)c1nc(C)cs1 (configuration not stated) | -2.27 |
| CC(=O)N1CCN(C(=O)NCc2ccccc2Cn2cncn2)CC1 | 0.0453 |
| O=C(CSc1ccc2c(c1)OCCO2)NS(=O)(=O)c1ccccc1Br | -4.62 |
| NC(=O)CSc1ccccc1NC(=O)C1CCCC1 | -135 |
| Cc1nnc2n1CCN(C(=O)c1cn(-c3ccccc3)nn1)C2 | -146 |
| Cc1nc2cc(O)nn2c(C)c1CCC(=O)N(C)CCC(C)C | -146 |

| SMILES | cytotoxicity at 10 µM [%] |
| --- | --- |
| COC1CCN(C(=O)c2cc(-c3ccc(Cl)cc3)on2)CC1 | -0.885 |
| CN(C(=O)Cc1ccc2c(c1)OCCO2)C1CCCCC1 | 2.89 |
| Fc1ccc(OC2CCN(Cc3nnc(-c4ccco4)o3)CC2)cc1 | -2.56 |
| O=C(CCNS(=O)(=O)c1cccnc1)N1CCCCC1 | -6.13 |
| COc1ccc(CNC(=O)CNc2ccccc2OC)cc1 | -2.25 |
| Cn1ccnc1CCNC(=O)NCCC1CCCCO1 (configuration not stated) | -1.94 |
| Cc1cc(NCC(=O)N(C)Cc2cccs2)c(C(N)=O)cc1F | 0.83 |
| O=C(NC1CC1)NC(c1ccc(F)cc1)C1CC1 (configuration not stated) | -0.158 |
| Cn1ccc(C(=O)N2CCN(Cc3ccccc3F)CC2)cc1=O | -1.44 |
| CC(=O)Nc1ccc2nn(C(C)C)cc2c1 | -145 |
| CCN(C(=O)CN1CCCC1c1ccc(F)cc1)c1ccccc1C (configuration not stated) | 5.42 |
| CC(C)c1cccc(-n2cc(O)c(C(=O)O)n2)c1 | -4.49 |
| O=C(C(NCc1cccc(F)c1F)c1ccccc1)N1CCOCC1 (configuration not stated) | 8.61 |
| CCC(=O)NC1CCCN(C(=O)Nc2cccc(COC(C)C)c2)C1 (configuration not stated) | 7.96 |
| Cc1cc(CS(=O)(=O)CC(=O)N2c3ccccc3CC2C)no1 (configuration not stated) | -0.284 |
| Cc1cccnc1NC(=O)C1CCN(C(=O)C(C)C)CC1 | 6.7 |
| COc1ccc(Br)cc1CCC(=O)N1CCCC(O)C1 (configuration not stated) | 5.66 |
| O=S(=O)(Cc1cccc2cccnc12)NC(CO)c1ccco1 (configuration not stated) | 4.22 |
| Cc1cc2c(cc1C)C(NCc1nnc3n1CCCCC3)CCCO2 (configuration not stated) | 0.873 |
| N#Cc1cccnc1NCCNC(=O)N1CCCC(C(F)(F)F)C1 (configuration not stated) | -3.76 |
| CN(CCN1CCOCC1)C(=O)CCCc1ccccc1 | -8.28 |
| CC1CCc2n[nH]c(C(=O)NCCc3ccco3)c2C1 (configuration not stated) | -6.63 |
| CCc1ncc(CN2CCN(c3cc(NC4CC4)nc(N)n3)CC2)cn1 | -3.44 |

| SMILES | cytotoxicity at 10 µM [%] |
| --- | --- |
| CCn1c(C2CCCN(Cc3ccnc4ccccc34)C2)nn(C)c1=O (configuration not stated) | -5.92 |
| CCn1ncnc1CN1CCc2[nH]cnc2C1Cc1ccccc1 (configuration not stated) | -4.94 |
| CN1CCN(C[C@@H]2CN(Cc3c(Cl)cncc3Cl)C[C@@H]2CO)CC1 | -124 |
| CCc1cnc(C)nc1NCCN1CCOCC1 | -2.66 |
| Cc1ncsc1C(=O)NCc1cc2n(n1)CCN(C(=O)N(C)C)C2 | -5.62 |
| CCN(Cc1ccncc1)C(=O)c1cn(CC2CCCNC2)nn1 (configuration not stated) | 5.35 |
| CC(=O)N[C@@H]1CN(C(=O)c2cc(C)oc2C)C[C@H]1c1ccc(C)o1 | -10.6 |
| COc1nccnc1N1CCC2(CC1)C(=O)N(C)c1ccccc12 | -4.89 |
| O=C(C1CCC1)N1CCN(Cc2cccnc2)[C@H]2CS(=O)(=O)C[C@H]21 | 1.02 |
| CCc1noc(CN(CC)Cc2cc3ccc(F)cc3[nH]c2=O)n1 | 2.24 |
| O=C(Nc1ccc(F)cc1)C1CNCCN1C(=O)CCc1cccnc1 (configuration not stated) | 2.06 |
| COc1ccc(C(=O)O)cc1-c1cccc(C(C)N(C)C)c1 (configuration not stated) | -7.13 |
| O=C(NCc1ccccn1)c1cc2n(n1)CCNC2 | 1.19 |
| CN1CCN(Cc2nc3c(s2)CCCC3)[C@H]2CS(=O)(=O)C[C@H]21 | 2.81 |
| COc1ccccc1N1CCN(C(=O)Cn2nccc2C)CC1(C)C | 11.8 |
| O=C(CN1CC(c2ccccc2)CC1=O)N1CCN(c2nccs2)CC1 (configuration not stated) | -1.7 |
| CCc1ccc(-c2cn(CCSc3ncn[nH]3)nn2)nc1 | -0.89 |
| CCc1nc(CN(C)Cc2nc(-c3ccccc3Cl)oc2C)no1 | -8.83 |
| COC(=O)N1CC(C)=C(C)CN1C(=O)Nc1ccc(Cl)c(Cl)c1 | -1.53 |
| CC(=O)N1CCCC1C(=O)NCCOc1c(C)cccc1C (configuration not stated) | -24.1 |
| CCc1nc2n(n1)CC(NCc1cc(OC)c3c(c1)OCO3)CC2 (configuration not stated) | 4.23 |
| Cc1csc(CNC(=O)N(C)Cc2ccncc2)n1 | -10.8 |
| Cc1cccc(C)c1OCC(=O)NS(=O)(=O)c1c(C)noc1C | -2.28 |

| SMILES | cytotoxicity at 10 µM [%] |
| --- | --- |
| Cc1noc(CNC2CCCN(Cc3noc(C4CC4)n3)C2)n1 (configuration not stated) | -1.7 |
| O=C(c1cc2c(s1)CCC2)N1CCCC1c1noc(C2CC2)n1 (configuration not stated) | -8.18 |
| Cc1cc(C)c(CNC(=O)NCc2ccc3c(c2)OCCO3)c(=O)[nH]1 | -11.6 |
| N#CC1(C(=O)N2CCCN(Cc3cscn3)CC2)CCCCC1 | -2.54 |
| Cc1nc(C)n(CC2CCCCN2Cc2cn3ccccc3n2)n1 (configuration not stated) | -4.47 |
| COc1ccc(S(=O)(=O)N2CCc3ccc(Cl)cc32)cc1C(=O)O | -11.6 |
| COC(=O)C1CCN(c2cc(C)nc(-c3ccncc3)n2)CC1 | 2.76 |
| COc1ccnc(N2CCN(C(=O)Cc3csc(C)n3)CC2)n1 | -15.6 |
| CCc1ncncc1C(=O)NC1CCc2nc(C)cn2C1 (configuration not stated) | -17.3 |
| CCN(Cc1ccc2c(c1)OCO2)C(=O)NCc1nc(C)cs1 | 7.47 |
| Cc1cccc(-c2nc(C)nn2CC(=O)N(C)C2CC2)c1 | -19.8 |
| C/C(=C\c1ccccc1)CN1CCCC(c2nnc3n2CCNCC3)C1 (configuration not stated) | 6.97 |
| CN(C)c1ncc(I)c(C2CCCN2C)n1 (configuration not stated) | 3.7 |
| O=C(c1cccnc1)N1C[C@H]2CN(Cc3cccc(F)c3)C(=O)[C@H]2C1 | -78.9 |
| Cc1noc(C)c1CNCC1COCc2c(-c3ccsc3)nnn2C1 (configuration not stated) | 5.74 |
| O=C1[C@H]2CN(CC3CCOCC3)C[C@H]2CN1Cc1cccc(F)c1 | -118 |
| COCCN1C2(CCN(CC3CC3)C2)c2ccccc2S1(=O)=O (configuration not stated) | -130 |
| O=C(N1CCCC1)N1C[C@@H](OCc2cccnc2)[C@H]2OCCC[C@H]21 | 4.85 |
| CC(=O)c1cc(CN2C[C@@H]3CC[C@H]2CN(S(C)(=O)=O)C3)cs1 | 8.35 |
| COCCN1C(=O)CCC12CCC(NC(=O)c1cc(C)on1)CC2 (configuration not stated) | 3.94 |
